Screening results: PubChem, Sanford-Burnham Center for Chemical Genomics
Apaf-1 act = activators of human Apaf-1 apoptosome, primary screen, biochemical, DEVD-Rh110 fluorescence, uHTS; Apoptotic protease-activating factor 1 (Homo sapiens), O14727; Apaf-1 apoptosome caspase-3 activation; hits give low values; activity change, negative = activation, % at 20 µM; actives 0.31% (n = 330,000);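 active = activity change at or below -40% at 20 µM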
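Schedule: 30 min preincubation, 50 min reaction, room temperature / System: biochemical Apaf-1 apoptosome reconstitution / Medium: 20 mM HEPES pH 7.5 with CHAPS, BSA / Evaluation: Caspase-3 cleavage activity downstream of Apaf-1 activation / Detection: Caspase-3-released Rh110 fluorescence, 540 nm emission, 480 nm excitation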
Rh110 interf act = Rh110 fluorescence interference by putative Apaf-1 activators, confirmation, artefact control for Apaf-1 activator project, biochemical, 20 µM; shares compounds with Apaf-1 act; quenched caspase reaction, Ex480/Em540; fluorescence interference (activity change), % at 20 µM, hits read low; 980 tested, under 10 active; AID 504616, 2011;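 active = mean activity change at or below -40% when tested at 20 µM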
Apaf-1 act conf2 = Apaf-1 activators, single-dose retest, confirmation, biochemical, fluorescence, DEVD-Rh110, 20 µM; activity change, negative = activation, % at 20 µM; AID 504617, 2011; reconstituted apoptosome caspase-3 activity; hits give low values; shares compounds with Apaf-1 act; actives 5% (n = 980);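 active = mean activity change at or below -40%, meaning activation of 40% or more, at 20 µM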
Fluor interf act = fluorescence interference of Apaf-1 activator hits, dose response, artefact control for Apaf-1 activator project. fluorescence interference counterscreen, Apaf-1 activator assay. EC50, µM. AID 588592, 2011. 55 tested, under 10 active. shares compounds with Apaf-1 act; call rule not given here
Numbers without * were called inactive; x = no result given. A selection follows.

SMILES	Apaf-1 act	Rh110 interf act	Apaf-1 act conf2	others
Cc1cccc(OCCCC(=O)NNC(=O)CCN2CCN(c3ccccc3)CC2)c1	-630*	-2	12
CN1c2cccc3cccc(c23)N(C)C1(C)C	46	x	x
Cc1cc(SCC(=O)OC(C)C(=O)N(C)c2ccccc2)nc2ccccc12 (stereo unspecified)	-324*	-1	8
CCN1/C(=C/C=C/c2sc3ccccc3[n+]2CC)Sc2ccccc21	90	x	x
Nc1ccc2nn(-c3ccc(F)cc3)nc2c1	88	x	x
O=[N+]([O-])c1cncc([N+](=O)[O-])c1Nc1cccc(O)c1	-64*	12	18
CC1CN(C(=O)c2cccc(S(=O)(=O)NCc3ccccc3)c2)CC(C)O1 (stereo unspecified)	54	x	x
CC(=O)C(C(C)=O)C1(O)C(=O)c2ccccc2C1=O	86	x	x
CCCCCCc1cc2cc(-c3nnc(-c4cc(OC)c(OC)c(OC)c4)o3)c(=O)oc2cc1O	63	x	x
O=C(Cn1cc(S(=O)(=O)Cc2ccccc2)c2ccccc21)N1CCOCC1	-233*	6	4
Nc1nc2c(s1)CCc1c-2cnn1-c1ccccc1	93	x	x
CN(C)S(=O)(=O)c1cccc(NC(=O)COC(=O)/C=C/c2ccco2)c1	95	x	x
O=C(N/C(=C\c1ccccc1Cl)C(=O)N1CCOCC1)c1ccc([N+](=O)[O-])cc1	-309*	9	9
O=C(C[C@H]1C[C@H](C(=O)N2CCCCC2)[C@@]2(CCc3ccccc3)c3[nH]c4ccc(Cl)cc4c3CCN2C1=O)NCCCn1ccnc1	61	x	x
CCc1cc2c(SCC(=O)N3CC(=O)Nc4ccccc43)ncnc2s1	55	x	x
O=C(COC(=O)c1cc(S(=O)(=O)N2CCc3ccccc3C2)ccc1Cl)NCc1ccco1	43	x	x
COc1ccccc1NC(=O)Nc1ccccc1C(N)=O	-630*	5	7
O=c1[nH]c(C(F)(F)F)nc2ccccc12	-112*	0	12
N#CC1=C(N)C(C#N)(C#N)[C@H](c2ccoc2)[C@H]2CN(Cc3ccccc3)CC=C12	59	x	x
O=C(CCS(=O)(=O)c1ccc(Br)cc1)NCc1ccco1	-88*	9	-51*	Fluor interf act=>100
Cc1[nH]n(-c2ccccc2)c(=S)c1C=NCCCN=Cc1c(C)[nH]n(-c2ccccc2)c1=S	63	x	x
c1cc2cn[nH]c2cc1NC1CCCCCC1	53	x	x
C=C(C)Cn1c(NCCOC)nc2c1c(=O)[nH]c(=O)n2C	-40*	1	4
O=C(NCc1ccccn1)c1cccc(NS(=O)(=O)c2cccc(F)c2)c1	-43*	0	9
O=c1[nH]c(Nc2ccccc2Cl)cc2ccccc12	98	x	x
SMILES	Apaf-1 act	Rh110 interf act	Apaf-1 act conf2	others
O=[N+]([O-])c1cccc(C=Nc2cccc3ccccc23)c1O	93	x	x
Cc1cccc(NC(=O)CN(C)S(=O)(=O)c2cccc3cccnc23)c1C	-164*	6	3
Cc1ccccc1OCc1n(CC(=O)OC2CC(C)CCC2C(C)C)c2ccccc2[n+]1C (stereo unspecified)	47	x	x
CCN(CC)CCn1c2c(c(SCC(=O)Nc3nccs3)nc1=O)CCCC2	-50*	-4	10
O=c1[nH]c(CN2CCc3ccccc3C2)nc2ccccc12	65	x	x
c1cc2c3c(cccc3c1)C(N1CCCCC1)=N2	91	x	x
CCc1ccc(NC2=CC(=O)C(=O)c3ccccc32)cc1	92	x	x
O=C(C1CC(=O)N(c2ccc3c(c2)OCCO3)C1)N1CCCC(C(F)(F)F)C1 (stereo unspecified)	-45*	5	2
c1ccc2c(C[C@@H]3CNCCN3CCC34CC5CC(CC(C5)C3)C4)cccc2c1	66	x	x
CCCCOc1ccc(C(=O)NCC(=O)NCC(c2cccs2)N2CCOCC2)cc1 (stereo unspecified)	41	x	x
N#Cc1c(N2CCCCC2)nc(N)c2c(N)nc3c(c12)CC(c1ccccc1)O3 (stereo unspecified)	42	x	x
COc1ccc(Cn2c(N)c(C#N)c3nc4ccccc4nc32)cc1	50	x	x
CN(C)c1ccc(NC2=C(Cl)C(=O)c3ccccc3C2=O)cc1	43	x	x
O=[N+]([O-])c1cc(F)c2cccnc2c1O	64	x	x
CC(=O)c1ccc(NC(=O)CC2Nc3cccc4cccc(c34)NC2=O)cc1 (stereo unspecified)	89	x	x
COc1ccccc1N1CCN(C(=O)c2cc(C(C)(C)C)oc2C)CC1	-380*	4	7
CC1(C(=O)Nc2cccc3ccccc23)CC1(Br)Br (stereo unspecified)	56	x	x
O=C(NCCCO)C(=O)NCc1ccncc1	-63*	-80*	10
CNC(=S)N(Cc1cc2ccc(OC)cc2[nH]c1=O)CC1CCCO1 (stereo unspecified)	-183*	5	15
O=C(/C=C/Nc1ccc(F)c(F)c1)c1ccc(Br)cc1	-103*	4	15
C=CC[C@@H](Cc1ccc(F)cc1)C(=O)OC[C@@H]1CCCN1C(=O)[C@@H](CC=C)CC(=O)N[C@@H](CO)Cc1ccccc1	40	x	x
CCOC(=O)N1CCN(S(=O)(=O)c2ccc(C(=O)N(CCCN(C)C)c3nc4ccc(CC)cc4s3)cc2)CC1	55	x	x
CCOc1cc(CNc2ccc(N(C)C)cc2)cc(Br)c1OCC(=O)NC(C)(C)C	44	x	x
Cc1nnc(SCC(=O)NCc2ccco2)n1Cc1ccccc1	-428*	-5	13
CC(=O)Nc1ccc(S(=O)(=O)Nc2nc3ccccc3nc2Nc2ccc(C(=O)O)c(O)c2)cc1	58	x	x
Cc1cc2oc3cc(NCCC4CCCN4C)ccc3c(=O)c2cc1C (stereo unspecified)	44	x	x
Cc1[nH]n(-c2ccccc2)c(=O)c1C(c1cccc([N+](=O)[O-])c1)c1c(C)[nH]n(-c2ccccc2)c1=O	64	x	x
Clc1ccccc1OCc1nn2c(-c3ccncc3)nnc2s1	41	x	x
COC(=O)C1=C(C)N(Cc2ccccc2)C(=NCc2cccc(Cl)c2)N[C@H]1c1cccc(F)c1	67	x	x
CCCCCCCNC(=O)C1(CC2CC(c3cccc(Br)c3)=NO2)CCNCC1 (stereo unspecified)	46	x	x
